Data reported in ChEMBL document CHEMBL4689842, “EUbOPEN Chemogenomics Library wave 1” (2021).

System: U2OS
Assay: Multiplex assay against U2OS
Type: toxicity, cell-based
Details: human
Method in brief: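 Compound was added to live cells that had been stained at seeding with Hoechst33342, BioTracker Green Microtubule Cytoskeleton Dye, MitoTracker Red and Annexin V Alexa Fluor 680, and imaging followed on a CQ1 microscope at 37°C and 5% CO2. CellPathfinder machine-learning gating divided cells into Hoechst high-intensity objects or normal cells, normal cells into healthy, pyknosed or fragmented nuclei, and pyknosed cells into mitotic or apoptotic. Tubulin, mitochondrial-mass and membrane-permeability phenotypes are per cents of healthy-nucleus cells.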

[1] = 12 h, 1 µM, compound concentration 1 uM, replicate 1
[2] = 12 h, 1 µM, compound concentration 1 uM, replicate 2
[3] = 12 h, 10 µM, compound concentration 10 uM, replicate 1
[4] = 12 h, 10 µM, compound concentration 10 uM, replicate 2
[5] = 24 h, 1 µM, compound concentration 1 uM, replicate 1
[6] = 24 h, 1 µM, compound concentration 1 uM, replicate 2
[7] = 24 h, 10 µM, compound concentration 10 uM, replicate 1
[8] = 24 h, 10 µM, compound concentration 10 uM, replicate 2
[9] = 48 h, 1 µM, compound concentration 1 uM, replicate 1
[10] = 48 h, 1 µM, compound concentration 1 uM, replicate 2
[11] = 48 h, 10 µM, compound concentration 10 uM, replicate 1
[12] = 48 h, 10 µM, compound concentration 10 uM, replicate 2

CC(/C=C1\SC(=S)N(CCCC(=O)Nc2ccc(C(=O)O)c(O)c2)C1=O)=C\c1ccccc1
Population Apoptotic (%) [1]: 53%
Population Fragmented Nuclei (%) [1]: 8%
Population Healthy Nuclei (%) [1]: 77%
Population Hoechst High Intensity Objects (%) [1]: 3%
Population Membrane Permeable-Phenotype (%) [1]: 7%
Population Mitochondria Different-Phenotype (%) [1]: 5%
Population Mitotic Cells (%) [1]: 46%
Population Normal (%) [1]: 96%
Population Pyknosed Nuclei (%) [1]: 13%
Population Tubulin-Different-Phenotype (%) [1]: 13%
Total Cell Count [1]: 154
Population Apoptotic (%) [2]: 33%
Population Fragmented Nuclei (%) [2]: 10%
Population Healthy Nuclei (%) [2]: 81%
Population Hoechst High Intensity Objects (%) [2]: 6%
Population Mitochondria Different-Phenotype (%) [2]: 7%
Population Mitotic Cells (%) [2]: 66%
Population Normal (%) [2]: 93%
Population Pyknosed Nuclei (%) [2]: 7%
Population Tubulin-Different-Phenotype (%) [2]: 7%
Total Cell Count [2]: 65
Population Apoptotic (%) [3]: 42%
Population Fragmented Nuclei (%) [3]: 7%
Population Healthy Nuclei (%) [3]: 86%
Population Hoechst High Intensity Objects (%) [3]: 9%
Population Membrane Permeable-Phenotype (%) [3]: 9%
Population Mitochondria Different-Phenotype (%) [3]: 5%
Population Mitotic Cells (%) [3]: 57%
Population Normal (%) [3]: 90%
Population Pyknosed Nuclei (%) [3]: 5%
Population Tubulin-Different-Phenotype (%) [3]: 8%
Total Cell Count [3]: 117
Population Apoptotic (%) [4]: 44%
Population Fragmented Nuclei (%) [4]: 17%
Population Healthy Nuclei (%) [4]: 72%
Population Hoechst High Intensity Objects (%) [4]: 7%
Population Membrane Permeable-Phenotype (%) [4]: 6%
Population Mitochondria Different-Phenotype (%) [4]: 6%
Population Mitotic Cells (%) [4]: 55%
Population Normal (%) [4]: 92%
Population Pyknosed Nuclei (%) [4]: 10%
Population Tubulin-Different-Phenotype (%) [4]: 9%
Total Cell Count [4]: 88
Population Apoptotic (%) [5]: 53%
Population Fragmented Nuclei (%) [5]: 6%
Population Healthy Nuclei (%) [5]: 83%
Population Hoechst High Intensity Objects (%) [5]: 4%
Population Membrane Permeable-Phenotype (%) [5]: 5%
Population Mitochondria Different-Phenotype (%) [5]: 9%
Population Mitotic Cells (%) [5]: 46%
Population Normal (%) [5]: 95%
Population Pyknosed Nuclei (%) [5]: 10%
Population Tubulin-Different-Phenotype (%) [5]: 5%
Total Cell Count [5]: 151
Population Apoptotic (%) [6]: 54%
Population Fragmented Nuclei (%) [6]: 12%
Population Healthy Nuclei (%) [6]: 76%
Population Hoechst High Intensity Objects (%) [6]: 6%
Population Membrane Permeable-Phenotype (%) [6]: 4%
Population Mitochondria Different-Phenotype (%) [6]: 10%
Population Mitotic Cells (%) [6]: 45%
Population Normal (%) [6]: 93%
Population Tubulin-Different-Phenotype (%) [6]: 12%
Total Cell Count [6]: 64
Population Apoptotic (%) [7]: 36%
Population Fragmented Nuclei (%) [7]: 11%
Population Healthy Nuclei (%) [7]: 81%
Population Hoechst High Intensity Objects (%) [7]: 5%
Population Membrane Permeable-Phenotype (%) [7]: 5%
Population Mitochondria Different-Phenotype (%) [7]: 8%
Population Mitotic Cells (%) [7]: 63%
Population Normal (%) [7]: 94%
Population Pyknosed Nuclei (%) [7]: 6%
Population Tubulin-Different-Phenotype (%) [7]: 6%
Total Cell Count [7]: 151
Population Apoptotic (%) [8]: 44%
Population Fragmented Nuclei (%) [8]: 9%
Population Healthy Nuclei (%) [8]: 83%
Population Hoechst High Intensity Objects (%) [8]: 4%
Population Mitochondria Different-Phenotype (%) [8]: 14%
Population Mitotic Cells (%) [8]: 55%
Population Normal (%) [8]: 95%
Population Pyknosed Nuclei (%) [8]: 7%
Population Tubulin-Different-Phenotype (%) [8]: 14%
Total Cell Count [8]: 115
Population Apoptotic (%) [9]: 61%
Population Fragmented Nuclei (%) [9]: 2%
Population Healthy Nuclei (%) [9]: 92%
Population Hoechst High Intensity Objects (%) [9]: 1%
Population Membrane Permeable-Phenotype (%) [9]: 1%
Population Mitochondria Different-Phenotype (%) [9]: 9%
Population Mitotic Cells (%) [9]: 38%
Population Normal (%) [9]: 98%
Population Pyknosed Nuclei (%) [9]: 5%
Population Tubulin-Different-Phenotype (%) [9]: 10%
Total Cell Count [9]: 142
Population Apoptotic (%) [10]: 50%
Population Fragmented Nuclei (%) [10]: 7%
Population Healthy Nuclei (%) [10]: 84%
Population Hoechst High Intensity Objects (%) [10]: 4%
Population Membrane Permeable-Phenotype (%) [10]: 10%
Population Mitochondria Different-Phenotype (%) [10]: 14%
Population Mitotic Cells (%) [10]: 50%
Population Normal (%) [10]: 95%
Population Pyknosed Nuclei (%) [10]: 8%
Population Tubulin-Different-Phenotype (%) [10]: 14%
Total Cell Count [10]: 60
Population Apoptotic (%) [11]: 31%
Population Fragmented Nuclei (%) [11]: 5%
Population Healthy Nuclei (%) [11]: 87%
Population Hoechst High Intensity Objects (%) [11]: 2%
Population Membrane Permeable-Phenotype (%) [11]: 2%
Population Mitochondria Different-Phenotype (%) [11]: 11%
Population Mitotic Cells (%) [11]: 68%
Population Normal (%) [11]: 97%
Population Pyknosed Nuclei (%) [11]: 7%
Population Tubulin-Different-Phenotype (%) [11]: 11%
Total Cell Count [11]: 241
Population Apoptotic (%) [12]: 16%
Population Fragmented Nuclei (%) [12]: 4%
Population Healthy Nuclei (%) [12]: 92%
Population Hoechst High Intensity Objects (%) [12]: 0%
Population Membrane Permeable-Phenotype (%) [12]: 1%
Population Mitochondria Different-Phenotype (%) [12]: 17%
Population Mitotic Cells (%) [12]: 83%
Population Normal (%) [12]: 99%
Population Pyknosed Nuclei (%) [12]: 2%
Population Tubulin-Different-Phenotype (%) [12]: 19%
Total Cell Count [12]: 147
